According to publication PMC2692502 (Journal of Antimicrobial Chemotherapy, 2009):
Where two headings read alike, the source gives them in different places.

Tests used:
[1] = Study 2: safety and tolerability; type: in vivo, human
How it was run: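 Healthy adults (24 enrolled) were randomized 3:2:1 in a single-blind, placebo-controlled, parallel-group design. Groups received test compound 6 mg/kg, 4 mg/kg or placebo as a 2 min peripheral iv injection by syringe driver, once daily for 7 days. All subjects entered the safety analysis. The investigator graded AEs for relatedness (not, unlikely, possibly, probably) and severity. Tabulated AEs were possibly or probably related. Follow-up was 9–11 days after last dose.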

[2] = cited from earlier work
[3] = type: in vivo, human; details: for AUC(0-t): AUC0–t, trapezoidal rule; for clearance: CL, healthy adult volunteers
How it was run: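 Healthy adult volunteers, randomized open-label two-period crossover: a single 6 mg/kg dose given as a 30 min iv infusion and as a 2 min iv injection, with a 5 day washout. Heparinized blood was drawn predose, immediately after dosing and up to 36 h after dosing ended. Total plasma drug was measured by HPLC (LLOQ 3 mg/L). Non-compartmental trapezoidal AUC was computed. The injection:infusion ratio (95% CI) came from ANOVA of log-transformed values.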

[4] = Study 2: single- and multiple-dose pharmacokinetics of the 2 min iv injection; type: in vivo, human
How it was run: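 Healthy adults were randomized single-blind to 6 or 4 mg/kg test compound or placebo as a 2 min peripheral iv injection by syringe driver, once daily for 7 days. Heparinized blood was drawn on days 1 and 7, from predose to 24 h after injection start, plus 36 and 48 h on day 7. Total plasma drug was measured by HPLC (LLOQ 3 mg/L). Non-compartmental analysis gave AUC by the trapezoidal rule and CL, reported as arithmetic means.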

[5] = Study 2, 4 mg/kg 2 min iv injection once daily for 7 days, n = 8
[6] = Study 2, 6 mg/kg 2 min iv injection once daily for 7 days, n = 12
[7] = Study 1, 2 min iv injection relative to 30 min iv infusion, 6 mg/kg, ANOVA of log-transformed values, n = 15
[8] = Study 2, day 1, geometric mean ratio, 6 mg/kg n = 12, 4 mg/kg n = 8, 2 min iv injection

Structure (SMILES): CCCCCCCCCC(=O)N[C@@H](Cc1c[nH]c2ccccc12)C(=O)N[C@H](CC(N)=O)C(=O)N[C@@H](CC(=O)O)C(=O)N[C@@H]1C(=O)NCC(=O)N[C@@H](CCCN)C(=O)N[C@@H](CC(=O)O)C(=O)N[C@H](C)C(=O)N[C@@H](CC(=O)O)C(=O)NCC(=O)N[C@H](CO)C(=O)N[C@@H]([C@H](C)CC(=O)O)C(=O)N[C@@H](CC(=O)c2ccccc2N)C(=O)O[C@@H]1C [daptomycin]
- Subjects with at least one adverse event possibly or probably related to study drug: Any adverse event [1, 5]: 2 (25) n (%)
- Subjects with related adverse event: Gastrointestinal disorders [1, 5]: 1 (13) n (%)
- Subjects with related adverse event: Infections and infestations [1, 5]: 0 n (%)
- Subjects with related adverse event: Nervous system disorders [1, 5]: 1 (13) n (%)
- Subjects with related adverse event: dizziness [1, 5]: 0 n (%)
- Subjects with related adverse event: dizziness postural [1, 5]: 0 n (%)
- Subjects with related adverse event: flatulence [1, 5]: 1 (13) n (%)
- Subjects with related adverse event: headache [1, 5]: 0 n (%)
- Subjects with related adverse event: lethargy [1, 5]: 1 (13) n (%)
- Subjects with related adverse event: nausea [1, 5]: 0 n (%)
- Subjects with related adverse event: pain in extremity [1, 5]: 1 (13) n (%)
- Subjects with related adverse event: paraesthesia [1, 5]: 0 n (%)
- Subjects with related adverse event: upper respiratory tract infection [1, 5]: 0 n (%)
- subjects with erythema (local injection-site reaction) [1, 5]: five subjects
- Subjects with at least one adverse event possibly or probably related to study drug: Any adverse event [1, 6]: 3 (25) n (%)
- Subjects with related adverse event: Gastrointestinal disorders [1, 6]: 0 n (%)
- Subjects with related adverse event: Infections and infestations [1, 6]: 0 n (%)
- Subjects with related adverse event: Nervous system disorders [1, 6]: 3 (25) n (%)
- Subjects with related adverse event: dizziness [1, 6]: 1 (8) n (%)
- Subjects with related adverse event: dizziness postural [1, 6]: 1 (8) n (%)
- Subjects with related adverse event: flatulence [1, 6]: 0 n (%)
- Subjects with related adverse event: headache [1, 6]: 1 (8) n (%)
- Subjects with related adverse event: lethargy [1, 6]: 0 n (%)
- Subjects with related adverse event: nausea [1, 6]: 0 n (%)
- Subjects with related adverse event: pain in extremity [1, 6]: 0 n (%)
- Subjects with related adverse event: paraesthesia [1, 6]: 0 n (%)
- Subjects with related adverse event: upper respiratory tract infection [1, 6]: 0 n (%)
- subjects with erythema (local injection-site reaction) [1, 6]: two subjects
- time to resolution of local injection-site reactions ([1]; Study 2, 2 min iv injection, reactions generally mild and transient): ≤ 1 h
- serious or other significant AEs ([1]; Study 2, multiple-dose, 24 subjects enrolled (placebo included)): no serious or other significant AEs
- steady state reached by ([2]; 30 min iv infusion, independent of dose): ≤ 3 days
- volume of distribution (V) ([2]; average): ~0.1 L/kg
- 95% CI for the ratio of the geometric means, AUC0–t [3, 7]: 0.8709–1.0055
- 95% CI for the ratio of the geometric means, AUC0–∞ [3, 7]: 0.9007–1.0117
- 95% CI for the ratio of the geometric means, Cmax [3, 7]: 0.9588–1.1719
- t1/2 ([3]; Study 1, single 6 mg/kg dose, 30 min iv infusion, plasma, HPLC, non-compartmental, harmonic mean (SD), n = 15, SD): 8.7 (0.9) h
- AUC(0-t) ([3]; both, human, plasma, iv, 6 mg/kg, Study 1, single 6 mg/kg dose, 2 min iv injection, HPLC, arithmetic mean (SD), n = 15, not dose-normalized, SD): 626 µg·h/mL
- AUC(0-t) ([3]; both, human, plasma, iv, 6 mg/kg, Study 1, single 6 mg/kg dose, 30 min iv infusion, HPLC, arithmetic mean (SD), n = 15, not dose-normalized, SD): 670 µg·h/mL
- AUC(0-inf) ([3]; both, human, plasma, iv, 6 mg/kg, AUC0–∞, Study 1, single 6 mg/kg dose, 2 min iv injection, HPLC, arithmetic mean (SD), n = 15, not dose-normalized, SD): 691 µg·h/mL
- clearance ([3]; both, human, plasma, iv, 6 mg/kg, Study 1, single 6 mg/kg dose, 2 min iv injection, HPLC, non-compartmental, arithmetic mean (SD), n = 15, SD): 0.148 mL/min/kg
- clearance ([3]; both, human, plasma, iv, 6 mg/kg, Study 1, single 6 mg/kg dose, 30 min iv infusion, HPLC, non-compartmental, arithmetic mean (SD), n = 15, SD): 0.138 mL/min/kg
- Cmax ([3]; both, human, plasma, iv, 6 mg/kg, Cmax, Study 1, single 6 mg/kg dose, 30 min iv infusion, HPLC, arithmetic mean (SD), n = 15, not dose-normalized, SD): 88.4 µg/mL
- Vd ([3]; both, human, plasma, iv, 6 mg/kg, SD): 0.113 L/kg
- steady-state concentrations achieved by ([4]; Study 2, both treatment groups (6 mg/kg and 4 mg/kg), 2 min iv injection once daily, data not shown): third daily dose
- AUC0–∞ ([4]; Study 2, day 1, 6 mg/kg 2 min iv injection, healthy adult volunteers, plasma, HPLC, non-compartmental, arithmetic mean (SD), n = 12, SD): 690.37 (68.83) mg·h/L
- CL ([4]; Study 2, day 1, 6 mg/kg 2 min iv injection, plasma, arithmetic mean (SD), n = 12, SD): 0.0088 (0.0009) L/h/kg
- Ratio of 6 mg/kg:4 mg/kg daptomycin (95% CI), AUC0–tau (dose-normalized) [4, 8]: 1.02 (0.87–1.2)
- Ratio of 6 mg/kg:4 mg/kg daptomycin (95% CI), Ae0–tau (dose-normalized), cumulative amount of unchanged daptomycin excreted in urine [4, 8]: 0.95 (0.72–1.25)
- Ratio of 6 mg/kg:4 mg/kg daptomycin (95% CI), CL [4, 8]: 1.00 (0.85–1.18)
- Ratio of 6 mg/kg:4 mg/kg daptomycin (95% CI), Cmax (dose-normalized) [4, 8]: 1.14 (0.97–1.3)
- V ([4]; Study 2, day 7, 6 mg/kg 2 min iv injection once daily, plasma, arithmetic mean (SD), n = 12, SD): 0.107 (0.011) L/kg
